Experiments:
[1] = molecular target: Coagulation factor X (Homo sapiens, UniProt P00742); assay: Inhibition of factor 10a by amidolytic assay
How it was run: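 […] taken as the mean of at least three experiments. Variation between runs stated as under 10%.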

[2] = molecular target: Urokinase-type plasminogen activator (Homo sapiens, UniProt P00749)
[3] = molecular target: Coagulation factor IX (Homo sapiens, UniProt P00740); assay: Inhibition of human recombinant factor 9a by amidolytic assay
[4] = Selectivity ratio of Ki for factor 10a to Ki for human recombinant factor 9a
[5] = Selectivity ratio of Ki for uPA to Ki for human recombinant factor 9a
[6] = test system: Plasma; assay: Anticoagulant potency in human plasma assessed as concentration required to double the thrombin time; type: functional
How it was run: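 Plasma from citrated blood of healthy volunteers, centrifuged at 2000g for 10 min and kept on ice. Plasma incubated 2 min at 37 C, then thrombin reagent added. Clotting time monitored at 660 nm on an automated analyzer.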

[7] = test system: Plasma; assay: Anticoagulant potency in human plasma assessed as concentration required to double the prothrombin time; type: functional
How it was run: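 Citrated plasma from healthy volunteers, centrifuged at 2000g for 10 min and held on ice. Plasma incubated 3 min at 37 C before addition of thromboplastin PT reagent (Thromborel S). Clot formation followed at 660 nm in an automated coagulation analyzer.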

[8] = test system: Plasma; assay: Anticoagulant potency in human plasma assessed as concentration required to double the […]; type: functional
How it was run: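 Citrated plasma from healthy volunteers, centrifuged at 2000g for 10 min and held on ice. Plasma incubated 1 min at 37 C, aPTT reagent (FSL) added, then 3 min at 37 C. Clotting started with 0.025 M CaCl2. Clot formation read at 660 nm on an automated coagulation analyzer.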

[9] = Protein binding in human plasma; type: ADME, cell-free; conditions: read-out: PPB (converted)

Chain of Coagulation factor X (P00742 41-179 limits assumed): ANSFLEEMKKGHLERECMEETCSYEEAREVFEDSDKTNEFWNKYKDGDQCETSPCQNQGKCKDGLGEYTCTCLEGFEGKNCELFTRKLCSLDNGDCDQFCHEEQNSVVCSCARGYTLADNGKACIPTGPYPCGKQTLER
Chain of Coagulation factor X (P00742 235-488 limits assumed): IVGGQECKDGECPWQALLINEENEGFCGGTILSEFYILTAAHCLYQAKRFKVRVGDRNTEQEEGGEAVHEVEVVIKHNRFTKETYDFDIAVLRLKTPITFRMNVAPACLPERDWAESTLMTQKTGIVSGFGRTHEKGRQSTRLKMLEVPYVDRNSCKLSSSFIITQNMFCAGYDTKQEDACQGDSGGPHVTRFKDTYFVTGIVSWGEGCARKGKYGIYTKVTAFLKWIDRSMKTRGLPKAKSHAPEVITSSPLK
Chain of Coagulation factor IX (P00740 47-191 limits assumed): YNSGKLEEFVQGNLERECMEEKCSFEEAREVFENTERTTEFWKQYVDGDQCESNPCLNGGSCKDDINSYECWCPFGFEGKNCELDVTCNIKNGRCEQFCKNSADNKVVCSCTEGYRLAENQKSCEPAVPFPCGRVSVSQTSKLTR
Chain of Coagulation factor IX (P00740 227-461 limits assumed): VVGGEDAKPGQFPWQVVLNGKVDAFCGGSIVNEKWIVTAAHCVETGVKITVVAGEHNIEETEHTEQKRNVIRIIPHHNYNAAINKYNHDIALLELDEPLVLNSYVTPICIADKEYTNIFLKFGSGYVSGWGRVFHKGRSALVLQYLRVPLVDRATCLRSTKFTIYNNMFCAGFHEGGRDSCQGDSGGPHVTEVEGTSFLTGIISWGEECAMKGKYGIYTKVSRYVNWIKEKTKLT

Ki [1]	Ki [2]	Ki [3]	Ratio Ki [4]	Ratio Ki [5]	fraction unbound [9]	SMILES	Activity [6]	Activity [7]	Activity [8]
13.8 µM	0.5 µM	0.5 µM	–	–	–	COC(=O)C(Oc1cccc2sc(C(=N)N)cc12)c1ccccc1 (centres undefined)	–	–	–
0.7 µM	0.21 µM	0.097 µM	–	–	–	CNC(=O)OCC(Oc1cccc2sc(C(=N)N)cc12)c1ccccc1 (centres undefined)	–	–	–
1.3 µM	0.059 µM	0.011 µM	118	5	–	COC(=O)Cn1nc(C)c(NC(=O)OCC(Oc2cccc3sc(C(=N)N)cc23)c2ccccc2)c1C (centres undefined)	–	–	–
1.63 µM	0.151 µM	0.003 µM	542	50	0.04	Cc1nn(C)c(CNC(C)C)c1NC(=O)OCC(Oc1cccc2sc(C(=N)N)cc12)c1ccccc1 (centres undefined)	25 µM	29 µM	5.9 µM
1.74 µM	–	0.27 µM	–	–	–	N=C(N)c1cc2c(OC(CO)c3ccccc3)cccc2s1 (centres undefined)	–	–	–
2.11 µM	0.828 µM	0.0044 µM	486	190	–	N=C(N)c1cc2c(OC(COC(=O)Nc3ccccc3CN)c3ccccc3)cc(F)cc2s1 (centres undefined)	–	–	–
1.3 µM	0.22 µM	0.34 µM	–	–	–	CC(=O)NCC(Oc1cccc2sc(C(=N)N)cc12)c1ccccc1 (centres undefined)	–	–	–
2.84 µM	0.058 µM	0.008 µM	360	7	0.05	Cc1n[nH]c(C)c1NC(=O)OCC(Oc1cccc2sc(C(=N)N)cc12)c1ccccc1 (centres undefined)	>80 µM	63 µM	11.7 µM
1.81 µM	0.44 µM	0.01 µM	181	44	–	N=C(N)c1cc2c(OC(COC(=O)Nc3ccccc3)c3ccccc3)cccc2s1 (centres undefined)	–	–	–
1.59 µM	2.11 µM	0.0155 µM	102	137	–	N=C(N)c1cc2c(OC(COC(=O)Nc3ccccc3)c3ccccc3)cc(F)cc2s1 (centres undefined)	–	–	–
1.56 µM	0.201 µM	0.01 µM	156	20	–	CN1CCN(Cc2ccc(NC(=O)OCC(Oc3cccc4sc(C(=N)N)cc34)c3ccccc3)cc2)CC1 (centres undefined)	–	–	–
1.3 µM	0.249 µM	0.007 µM	186	34	–	N=C(N)c1cc2c(OC(COC(=O)Nc3c(F)cccc3F)c3ccccc3)cccc2s1 (centres undefined)	–	–	–
0.29 µM	0.17 µM	0.13 µM	–	–	–	COc1cccc(NC(=O)C(Oc2cccc3sc(C(=N)N)cc23)c2ccccc2)c1 (centres undefined)	–	–	–
0.828 µM	0.609 µM	0.008 µM	104	76	–	CN(C)Cc1ccccc1NC(=O)OCC(Oc1cccc2sc(C(=N)N)cc12)c1ccccc1 (centres undefined)	–	–	–
0.052 µM	0.14 µM	0.14 µM	–	–	–	COc1ccc(NC(=O)C(Oc2cccc3sc(C(=N)N)cc23)c2ccccc2)cc1 (centres undefined)	–	–	–
0.36 µM	0.15 µM	0.028 µM	–	–	–	CCNC(=O)OCC(Oc1cccc2sc(C(=N)N)cc12)c1ccccc1 (centres undefined)	–	–	–
3.4 µM	2.13 µM	1 µM	–	–	–	CN(C)CCNC(=O)C(Oc1cccc2sc(C(=N)N)cc12)c1ccccc1 (centres undefined)	–	–	–
0.83 µM	0.51 µM	0.061 µM	–	–	–	N=C(N)c1cc2c(OC(COC(=O)NCc3ccccc3)c3ccccc3)cccc2s1 (centres undefined)	–	–	–
3.77 µM	1.63 µM	0.035 µM	108	47	–	COc1ccc(NC(=O)OC[C@@H](Oc2cccc3sc(C(=N)N)cc23)c2ccccc2)cc1	–	–	–
1.15 µM	0.308 µM	0.003 µM	383	103	–	CNCc1ccccc1NC(=O)OCC(Oc1cccc2sc(C(=N)N)cc12)c1ccccc1 (centres undefined)	–	–	–

Ki [1]	Ki [2]	Ki [3]	Ratio Ki [4]	Ratio Ki [5]	fraction unbound [9]	SMILES	Activity [6]	Activity [7]	Activity [8]
1.27 µM	0.251 µM	0.005 µM	254	50	–	CNCc1cc(NC(=O)OCC(Oc2cccc3sc(C(=N)N)cc23)c2ccccc2)n(C)n1 (centres undefined)	–	–	–
2.38 µM	0.156 µM	0.005 µM	475	31	0.05	CNCc1c(NC(=O)OCC(Oc2cccc3sc(C(=N)N)cc23)c2ccccc2)c(C)nn1C (centres undefined)	56 µM	42 µM	7.7 µM
1.3 µM	0.935 µM	0.025 µM	52	37	–	N=C(N)c1cc2c(OC(COC(=O)Nc3cccc(F)c3)c3ccccc3)cccc2s1 (centres undefined)	–	–	–
0.6 µM	0.089 µM	0.003 µM	200	30	–	COc1ccc(NC(=O)OC[C@H](Oc2cccc3sc(C(=N)N)cc23)c2ccccc2)cc1	–	–	–
0.8 µM	0.226 µM	0.005 µM	160	45	–	COc1ccc(NC(=O)OCC(Oc2cccc3sc(C(=N)N)cc23)c2ccccc2)cc1 (centres undefined)	–	–	–
1.48 µM	0.575 µM	0.007 µM	212	82	–	N=C(N)c1cc2c(OC(COC(=O)Nc3ccc(F)cc3F)c3ccccc3)cccc2s1 (centres undefined)	–	–	–
0.96 µM	0.25 µM	0.029 µM	–	–	–	N=C(N)c1cc2c(OC(CNC(=O)Nc3ccccc3)c3ccccc3)cccc2s1 (centres undefined)	–	–	–
–	–	8.4 µM	–	–	–	COC(=O)CCNC(=O)C(Oc1cccc2sc(C(=N)N)cc12)c1ccccc1 (centres undefined)	–	–	–
0.55 µM	0.331 µM	0.005 µM	110	62	–	N=C(N)c1cc2c(OC(COC(=O)Nc3ccccc3F)c3ccccc3)cccc2s1 (centres undefined)	–	–	–
0.583 µM	0.733 µM	0.002 µM	292	367	–	CC(C)CNCc1ccccc1NC(=O)OCC(Oc1cccc2sc(C(=N)N)cc12)c1ccccc1 (centres undefined)	–	–	–
> 100 µM	2.27 µM	5.15 µM	–	–	–	COC(=O)C(C)Oc1cccc2sc(C(=N)N)cc12 (centres undefined)	–	–	–
0.0006 µM	0.16 µM	0.37 µM	–	–	–	CN(C)C(=O)c1ccc(NC(=O)C(Oc2cccc3sc(C(=N)N)cc23)c2ccccc2)cc1 (centres undefined)	–	–	–
0.825 µM	0.297 µM	0.004 µM	206	74	–	N=C(N)c1cc2c(OC(COC(=O)Nc3ccccc3CN)c3ccccc3)cccc2s1 (centres undefined)	–	–	–
0.15 µM	0.14 µM	0.17 µM	–	–	–	N=C(N)c1cc2c(OC(C(=O)Nc3ccccc3)c3ccccc3)cccc2s1 (centres undefined)	–	–	–
0.872 µM	0.201 µM	0.004 µM	218	50	–	CN(C)CCOc1ccc(NC(=O)OCC(Oc2cccc3sc(C(=N)N)cc23)c2ccccc2)cc1 (centres undefined)	–	–	–
1.18 µM	0.308 µM	0.008 µM	148	36	–	Cc1ccccc1NC(=O)OCC(Oc1cccc2sc(C(=N)N)cc12)c1ccccc1 (centres undefined)	–	–	–
4.45 µM	0.27 µM	0.16 µM	–	–	–	N=C(N)c1cc2c(OC(CN)c3ccccc3)cccc2s1 (centres undefined)	–	–	–
1.36 µM	0.94 µM	0.0081 µM	169	117	–	CN(C)Cc1ccccc1NC(=O)OCC(Oc1cc(F)cc2sc(C(=N)N)cc12)c1ccccc1 (centres undefined)	–	–	–
3.97 µM	0.65 µM	0.27 µM	–	–	–	N=C(N)c1cc2c(O[C@@H](c3ccccc3)c3nc(-c4ccccc4)no3)cccc2s1	–	–	–

SMILES	Ki [1]	Ki [2]	Ki [3]	Ratio Ki [4]	Ratio Ki [5]	fraction unbound [9]	Activity [6]	Activity [7]	Activity [8]
N=C(N)c1cc2c(OC(COC(=O)Nc3ccccc3CN3CCNCC3)c3ccccc3)cccc2s1 (centres undefined)	0.354 µM	0.833 µM	0.003 µM	118	278	0.05	20 µM	17 µM	5 µM
N=C(N)c1cc2c(OC(CNC(=O)Oc3ccccc3)c3ccccc3)cccc2s1 (centres undefined)	0.56 µM	0.085 µM	0.05 µM	–	–	–	–	–	–
N=C(N)c1cc2c(OC(C(=O)NCc3ccccc3)c3ccccc3)cccc2s1 (centres undefined)	0.95 µM	0.51 µM	0.39 µM	–	–	–	–	–	–
COCc1cc(NC(=O)OCC(Oc2cccc3sc(C(=N)N)cc23)c2ccccc2)n(C)n1 (centres undefined)	1.56 µM	0.109 µM	0.009 µM	173	12	–	–	–	–
Cc1noc(C)c1NC(=O)OCC(Oc1cccc2sc(C(=N)N)cc12)c1ccccc1 (centres undefined)	2.25 µM	0.142 µM	0.012 µM	210	12	–	–	–	–
N=C(N)c1cc2c(OC(CNCc3ccccc3)c3ccccc3)cccc2s1 (centres undefined)	0.25 µM	0.31 µM	0.1 µM	–	–	–	–	–	–
CCOC(=O)c1nccn1-c1ccc(NC(=O)C(Oc2cccc3sc(C(=N)N)cc23)c2ccccc2)cc1 (centres undefined)	0.0026 µM	0.19 µM	0.42 µM	–	–	–	–	–	–
N=C(N)c1cc2c(OC(C(=O)Nc3ccc(C(=O)N4CCCC4)cc3)c3ccccc3)cccc2s1 (centres undefined)	0.0005 µM	0.13 µM	0.29 µM	–	–	–	–	–	–
COc1ccccc1NC(=O)C(Oc1cccc2sc(C(=N)N)cc12)c1ccccc1 (centres undefined)	0.07 µM	0.12 µM	0.14 µM	–	–	–	–	–	–
